Active and inactive are the calls of the source. The rule behind the calls is not given here.
What was measured:
[1] = system: SK-BR-3; test: Decrease in CYP19 gene expression in SK-BR-3 cells at 5 uM; assay type: functional, cell-based; conditions: Homo sapiens
Procedure, shortened: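 SK-BR-3 cells grown to subconfluency, switched to defined DMEM/F12 medium (human albumin, transferrin, insulin), then exposed 24 h at 5 µM. Total RNA by TRIzol, DNase I-treated, reverse-transcribed with random hexamers (Superscript II, 42 °C 50 min). Taqman real-time PCR with 600 nM CYP19 primers, 50 cycles. CYP19 normalized to 18S rRNA, n = 9, unpaired t test vs control.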

[2] = system: SK-BR-3; test: Induction of apoptosis in SK-BR-3 cells at 5 uM; assay type: functional, cell-based; conditions: Homo sapiens
Procedure, shortened: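 Cells plated at 0.5 × 10⁴ to 1 × 10⁴ per well in custom medium and left to adhere overnight. Treated 24 h at 5 µM in defined medium, triplicate. After fixation, DNA in apoptotic cells denatured by formamide plus heat. Single-stranded DNA detected by monoclonal antibody ELISA with ABTS, absorbance at 405 nm.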

| SMILES | Activity [1] | Activity [2] |
| --- | --- | --- |
| CN(c1ccc([N+](=O)[O-])cc1OCc1ccccc1-c1ccccc1)S(C)(=O)=O | Active | inactive |
| CS(=O)(=O)Nc1ccc([N+](=O)[O-])cc1OCCc1ccccc1 | inactive | – |
| Cc1ccc(COc2cc([N+](=O)[O-])ccc2N(C)S(C)(=O)=O)cc1 | – | inactive |
| CN(c1ccc([N+](=O)[O-])cc1OCc1ccc([N+](=O)[O-])cc1)S(C)(=O)=O | Active | inactive |
| CN(c1ccc([N+](=O)[O-])cc1OCc1ccc(F)cc1)S(C)(=O)=O | Active | inactive |
| CN(c1ccc([N+](=O)[O-])cc1OCc1ccc2ccccc2c1)S(C)(=O)=O | Active | inactive |
| CN(c1ccc([N+](=O)[O-])cc1OCc1ccccc1)S(C)(=O)=O | Active | inactive |

— ChEMBL document CHEMBL1142944, “Synthesis and biological evaluation of selective aromatase expression regulators in breast cancer cells” (J Med Chem, 2007)
